Measurements pooled from the literature.
Each line is one published result; the experiments were not run side by side.
Target: Phosphatidylinositol 4,5-bisphosphate 3-kinase catalytic subunit gamma isoform (PIK3CG, Homo sapiens, UniProt P48736)

Structure (SMILES) | test | conditions | endpoint | result
CCCS(=O)(=O)Nc1ccc(F)c(C(=O)c2c[nH]c3ncc(-c4ccc(Cl)cc4)cc23)c1F | enzyme activity, inhibitor | 1 µM | inhibition | < 10%
Cc1ccc(C(=O)Nc2ccc(CN3CCN(C)CC3)c(C(F)(F)F)c2)cc1C#Cc1cnc2cccnn12 | enzyme activity, inhibitor | 23.5 nM | remaining activity | 85%
CCc1ccccc1C(=O)Nc1n[nH]c2c(C)c(F)c(C3C(C#N)=C(C)N(C)C(C)=C3C#N)cc12 | cell-free assay, competition with immobilised ligand | 1 µM | remaining binding | 100%
COc1cc(-c2cc(-c3ccc(N4CCNCC4)cc3)cnc2C)cc(OC)c1OC | enzyme activity, inhibitor | 0.1 µM | inhibition | 14%
C[C@@H]1CN(c2cc(-c3nn(C)c4ccc(OC5(C)CC5)cc34)ncn2)C[C@H](C)O1 | cell-free assay, competition with immobilised ligand | 1 µM | remaining binding | 100%
Cc1ccc(NC(=O)c2ccc(C)c(C(F)(F)F)c2)cc1C#Cc1nn(C2CCC(O)CC2)c2ncnc(N)c12 (stereo not drawn) | enzyme activity, inhibitor | 10 µM | remaining activity | 87%
Cc1ccc(C(=O)NCc2ccsc2)cc1C#Cc1cn(C(C)C)c2ncnc(N)c12 | enzyme activity, inhibitor | 1 µM | activity vs control | 96%
CS(=O)(=O)c1cc(C2(NC(=O)c3cncc4c3cnn4-c3ccc(F)cc3)CC2)ccn1 | cell-free assay, competition with immobilised ligand | 1 µM | remaining binding | 82%
CC(C)CCn1c(SCC(=O)Nc2ccccc2C(F)(F)F)nc2nccnc2c1=O | enzyme activity, inhibitor | 10 µM | inhibition | < 20%
Cc1cc(NC(=O)c2cccc3cc(-c4cccc5[nH]nc(N)c45)ccc23)ccc1F | enzyme activity, inhibitor | 0.1 µM | activity vs control | 97%
Cc1c(NC(=O)c2cc(C(N)=O)nc3cc(F)ccc23)c(C(F)(F)F)nn1Cc1ccc(C#N)cc1 | cell-free assay, competition with immobilised ligand | 1 µM | remaining binding | 80%
CS(=O)(=O)Nc1cccc(-c2csc(NC(=O)CSc3nc4nccnc4c(=O)n3CCc3ccccc3)n2)c1 | enzyme activity, inhibitor | 10 µM | inhibition | 20%
